Assay results published in PMC2900633 (Bioorganic & medicinal chemistry, 2008).

How the values were obtained:
LNCaP cells = assay: MTT assay, LNCaP cells; assay type: cell-based; conditions: 24 h, ±10 μM
[1] = test system: Jurkat, PC3 and LNCaP cells; assay: MTT assay, statements over all three cell lines; assay type: cell-based
PC3 cells = assay: Endogenous PS exposure, Annexin V-FITC flow cytometry; assay type: cell-based; conditions: scramblase 100 μM, 37°C, 2 hours, background value 2 %
Method in brief: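 PC3 cells were grown in Ham's F-12K with 10% FBS at 37°C, 5% CO2. At 90% confluency they were PBS-washed, trypsinised and resuspended in TES buffer at 1 × 10^5 cells/mL. Test compound (100 μM, from DMSO stock) was added for 2 h at 37°C. Cells were then stained in binding buffer with Annexin V-FITC plus 7AAD (500 ng/mL) for 15 min at 37°C. Flow cytometry excluded 7AAD-positive cells. Three independent experiments were run.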

erythrocytes = conditions: raised from 1 %, previous work, ref 8f; cited from earlier work

Row | SMILES | LD50, LNCaP cells (LNCaP cells) | LD50 (effect on mitochondrial reductase activity) [1] | fraction of Annexin-stained cells (PC3 cells) | fraction of Annexin-stained cells, erythrocytes (erythrocytes)
1 | Cc1ccc(S(=O)(=O)NCCN(CCNC(=S)Nc2ccc(Cl)cc2)CCNS(=O)(=O)c2ccc(C)cc2)cc1 [scramblase 14] | 15 µM | > 15 µM |  | 
2 | Cc1ccc(S(=O)(=O)NCCN(CCNC(=O)Nc2ccc(C(F)(F)F)cc2)CCNS(=O)(=O)c2ccc(C)cc2)cc1 [scramblase 5] |  |  | 10% | 
3 | Cc1ccc(S(=O)(=O)NCCN(CCNC(=O)Nc2ccc([N+](=O)[O-])cc2)CCNS(=O)(=O)c2ccc(C)cc2)cc1 [scramblase 2] |  |  | < 5% | 34%
4 | Cc1ccc(S(=O)(=O)NCCN(CCNCc2ccccc2)CCNS(=O)(=O)c2ccc(C)cc2)cc1 [scramblase 16] | 40 µM | > 15 µM |  | 
5 | Cc1ccc(S(=O)(=O)NCCN(CCNC(=O)[C@H](N)Cc2ccccc2)CCNS(=O)(=O)c2ccc(C)cc2)cc1.Cl [scramblase 15] | 40 µM | > 15 µM |  | 
6 | Cc1ccc(S(=O)(=O)NCCN(CCNC(=O)Nc2ccc(C(C)C)cc2)CCNS(=O)(=O)c2ccc(C)cc2)cc1 [scramblase 9] |  |  | < 5% | 
